# How the values were obtained:
# Presenilin-1 [1] = molecular target: T1, Presenilin-1 (Homo sapiens, UniProt P49768); test: Inhibition of PS1 gamma-secretase assessed as reduction of amyloid beta-40 production by membrane based assay
# Summary of the method: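 Aβ40 production was measured in a membrane-based assay. IC50 was the average of at least two measurements, with standard deviation 20%.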
# Presenilin-1 [2] = molecular target: T1, Presenilin-1; test: Inhibition of PS1 gamma-secretase expressed in HEK cells harboring Awe-Lon gene assessed as reduction of amyloid beta-40 production; format: cell-based, HEK293
# Summary of the method: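 Cell-based Aβ40 production assay in HEK293 cells carrying APP Awe-Lon. IC50 was the average of at least two determinations, with standard deviation 20%.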
# Mus musculus [3] = test: Antialzheimer activity in transgenic CRND8 mouse assessed as increase of amyloid beta-40 level in plasma at 30 mg/kg, po after 3 hrs; format: functional
# Summary of the method: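 CRND8 mice were dosed orally at 30 mg/kg. Aβ40 in plasma and cortex was measured 3 h post-dose and reported as % change, negative for lowering and positive for increase.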
# Presenilin-2 = Presenilin-2 (Homo sapiens, UniProt P49810); test: Inhibition of PS2 gamma-secretase expressed in HEK cells harboring Awe-Lon gene assessed as reduction of amyloid beta-42 production; format: cell-based, HEK293
# Presenilin-2, sequence (P49810 1-297 limits assumed): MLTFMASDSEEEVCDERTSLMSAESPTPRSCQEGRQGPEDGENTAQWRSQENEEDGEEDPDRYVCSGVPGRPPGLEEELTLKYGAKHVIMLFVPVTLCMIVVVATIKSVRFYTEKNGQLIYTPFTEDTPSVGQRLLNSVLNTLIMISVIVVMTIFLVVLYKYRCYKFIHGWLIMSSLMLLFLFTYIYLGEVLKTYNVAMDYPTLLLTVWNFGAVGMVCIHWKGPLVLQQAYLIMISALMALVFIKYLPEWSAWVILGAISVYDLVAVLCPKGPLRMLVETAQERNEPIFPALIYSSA
# Presenilin-2, sequence (P49810 298-448 limits assumed): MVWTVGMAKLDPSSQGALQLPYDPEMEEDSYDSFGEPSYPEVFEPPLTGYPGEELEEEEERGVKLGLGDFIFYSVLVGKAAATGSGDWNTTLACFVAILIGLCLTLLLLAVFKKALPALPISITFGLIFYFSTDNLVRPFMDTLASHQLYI
# [4] = Selectivity ratio of IC50 for PS2 gamma-secretase to IC50 for PS1 gamma-secretase
# Summary of the method: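 Inhibitors were tested against reconstituted γ-secretase complexes containing PS1 or PS2. The result is expressed as the PS2/PS1 ratio of IC50 values.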
# Mus musculus [5] = test: Antialzheimer activity in B6C3F1 mouse assessed as reduction of amyloid beta-40 level in plasma at 10 mg/kg, po after 3 hrs; format: functional; parameters: scale not given: the % may be the effect or the level left
# Summary of the method: (§1)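 B6C3F1 mice were dosed orally at 10 or 30 mg/kg. Aβ40 in plasma and cortex was measured 3 h after dosing and expressed as % change, with lowering shown as negative.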
# Mus musculus [6] = test: Antialzheimer activity in B6C3F1 mouse assessed as reduction of amyloid beta-40 level in cortex at 10 mg/kg, po after 3 hrs; format: functional; parameters: scale not given: the % may be the effect or the level left; summary of the method: as §1
# Mus musculus [7] = test: Antialzheimer activity in B6C3F1 mouse assessed as reduction of amyloid beta-40 level in plasma at 30 mg/kg, po after 3 hrs; format: functional; parameters: scale not given: the % may be the effect or the level left; summary of the method: as §1
# Mus musculus [8] = test: Antialzheimer activity in B6C3F1 mouse assessed as reduction of amyloid beta-40 level in cortex at 30 mg/kg, po after 3 hrs; format: functional; parameters: scale not given: the % may be the effect or the level left; summary of the method: as §1
IC50 (Presenilin-1 [1]) [nM],IC50 (Presenilin-1 [2]) [nM],IC50 (Presenilin-2) [nM],Ratio IC50 [4],Structure (SMILES),Activity (Mus musculus [3]) [%],Activity (Mus musculus [5]) [%],Activity (Mus musculus [6]) [%],Activity (Mus musculus [7]) [%],Activity (Mus musculus [8]) [%]
22,37,16,6,N#CCC[C@@H]1OCC[C@@]2(S(=O)(=O)c3ccc(Cl)cc3)c3c(F)ccc(F)c3OC[C@@H]12 (racemic),18,–,–,–,–
20,18,8,–,O=S(=O)(c1ccc(Cl)cc1)[C@@]12CCO[C@@H](CCO)[C@@H]1COc1c(F)ccc(F)c12,–,–,–,–,–
3,5,2,26,CCS(=O)(=O)CC[C@@H]1OCC[C@@]2(S(=O)(=O)c3ccc(Cl)cc3)c3c(F)ccc(F)c3OC[C@@H]12,–,–,–,60,79

# The remaining lines, values behind:
Structure (SMILES),IC50 (Presenilin-1 [1]) [nM],IC50 (Presenilin-1 [2]) [nM],IC50 (Presenilin-2) [nM],Ratio IC50 [4],Activity (Mus musculus [3]) [%],Activity (Mus musculus [5]) [%],Activity (Mus musculus [6]) [%],Activity (Mus musculus [7]) [%],Activity (Mus musculus [8]) [%]
CC(C)S(=O)(=O)CC[C@@H]1OCC[C@@]2(S(=O)(=O)c3ccc(Cl)cc3)c3c(F)ccc(F)c3OC[C@@H]12,6,8,3,–,–,2,58,–,–
CC(C)S(=O)(=O)CC[C@@H]1OCC[C@@]2(S(=O)(=O)c3ccc(Cl)cc3)c3c(F)ccc(F)c3OC[C@@H]12 (racemic),–,–,–,6,–,–,–,–,–

# — ChEMBL document CHEMBL2157980, “Discovery of SCH 900229, a Potent Presenilin 1 Selective γ-Secretase Inhibitor for the Treatment of Alzheimer's Disease” (ACS Med Chem Lett, 2012)
